According to ChEMBL document CHEMBL1123118, “Substrate probes for the mechanism of aromatic hydroxylation catalyzed by cytochrome P-450: selectively deuterated analogues of warfarin” (J Med Chem, 1985):

Key:
[1] = organism: Rattus norvegicus; experiment: Amount of deuterium retained was reported after normal workup in beta-naphthoflavone-treated male rats with the substrate rac 7-D; format: ADME, organism-based
Summary of the method: (§1)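 Liver microsomes from male Sprague-Dawley rats (140–160 g), untreated or pretreated with phenobarbital or β-naphthoflavone; protein set to 10 mg/mL. The 1-mL mix held substrate, an NADP+/glucose 6-phosphate/MgCl2 cofactor solution, glucose-6-phosphate dehydrogenase and microsomes in 0.05 M phosphate pH 7.4. It ran 10 min at 37 °C, in duplicate. Hydroxywarfarins were measured by capillary GC-MS, and % deuterium retention was calculated as product over substrate incorporation.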

[2] = organism: Rattus norvegicus; experiment: Amount of deuterium retained was reported after normal workup in rats; format: ADME, organism-based; summary of the method: as §1
[3] = organism: Rattus norvegicus; experiment: Compound incubated with microsomal preparations from phenobarbital treated male rats with the substrate rac 8-D and the amount of deuterium retained was reported after normal workup; format: ADME; summary of the method: as §1
[4] = organism: Rattus norvegicus; experiment: Compound incubated with microsomal preparations from beta-naphthoflavone-treated male rats with the substrate rac 7-D and the amount of deuterium retained was reported after reincubation followed by normal workup; format: ADME
[5] = organism: Rattus norvegicus; experiment: Amount of deuterium retained was reported after reincubation followed by normal workup in phenobarbital treated male rats; format: ADME, organism-based
[6] = organism: Rattus norvegicus; experiment: Amount of deuterium retained was reported after reincubation followed by normal workup in phenobarbital treated male rats with rac 8-D; format: ADME, organism-based

Row | SMILES | Deuterium retention [1] [%] | Deuterium retention [2] [%] | Deuterium retention [3] [%] | Deuterium retention [4] [%] | Deuterium retention [5] [%] | Deuterium retention [6] [%]
1 | CC(=O)CC(c1ccccc1)c1c(O)oc2c(O)cccc2c1=O (centres undefined) | 76 | 82 | 58 | 76 | 83 | 58
2 | CC(=O)CC(c1ccc(O)cc1)c1c(O)oc2ccccc2c1=O (centres undefined) | 86 | 84 | 92 | 83 | 85 | 91
3 | CC(=O)CC(c1ccccc1)c1c(O)oc2ccc(O)cc2c1=O (centres undefined) | 84 | 66 | 90 | 84 | 65 | 89
4 | CC(=O)CC(c1ccccc1)c1c(O)oc2cc(O)ccc2c1=O (centres undefined) | 52 | 76 | 84 | 50 | 76 | 83
